# Assay results: ChEMBL document CHEMBL4689842, “EUbOPEN Chemogenomics Library wave 1” (2021)
# “And” between values parts separate entries of the source, which are not always exact repeats. Equal values may be shown once.
# Test system: U2OS
# Assay: Multiplex assay against U2OS
# Format: toxicity, cell-based
# Settings: human
# Procedure, shortened: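 Compound was added to live cells that had been stained at seeding with Hoechst33342, BioTracker Green Microtubule Cytoskeleton Dye, MitoTracker Red and Annexin V Alexa Fluor 680, and imaging followed on a CQ1 microscope at 37°C and 5% CO2. CellPathfinder machine-learning gating divided cells into Hoechst high-intensity objects or normal cells, normal cells into healthy, pyknosed or fragmented nuclei, and pyknosed cells into mitotic or apoptotic. Tubulin, mitochondrial-mass and membrane-permeability phenotypes are per cents of healthy-nucleus cells.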
# [1] = 12 h, 1 µM, compound concentration 1 uM, replicate 1
# [2] = 12 h, 1 µM, compound concentration 1 uM, replicate 2
# [3] = 12 h, 10 µM, compound concentration 10 uM, replicate 1
# [4] = 12 h, 10 µM, compound concentration 10 uM, replicate 2
# [5] = 24 h, 1 µM, compound concentration 1 uM, replicate 1
# [6] = 24 h, 1 µM, compound concentration 1 uM, replicate 2
# [7] = 24 h, 10 µM, compound concentration 10 uM, replicate 1
# [8] = 24 h, 10 µM, compound concentration 10 uM, replicate 2
# [9] = 48 h, 10 µM, compound concentration 10 uM, replicate 1
# [10] = 48 h, 10 µM, compound concentration 10 uM, replicate 2
smiles,measurement,setting,value
CNC(=O)c1nn(C)c2c1C(C)(C)Cc1cnc(Nc3ccc(N4CCN(C)CC4)cc3)nc1-2 [MILCICLIB],Population Apoptotic (%),[1],39%
same,Population Fragmented Nuclei (%),[1],17%
same,Population Healthy Nuclei (%),[1],66%
same,Population Hoechst High Intensity Objects (%),[1],6%
same,Population Membrane Permeable-Phenotype (%),[1],25%
same,Population Mitochondria Different-Phenotype (%),[1],64%
same,Population Mitotic Cells (%),[1],60%
same,Population Normal (%),[1],93%
same,Population Pyknosed Nuclei (%),[1],15%
same,Population Tubulin-Different-Phenotype (%),[1],100%
same,Total Cell Count,[1],194
same,Population Apoptotic (%),[2],58%
same,Population Fragmented Nuclei (%),[2],18%
same,Population Healthy Nuclei (%),[2],69%
same,Population Hoechst High Intensity Objects (%),[2],18%
same,Population Membrane Permeable-Phenotype (%),[2],12%
same,Population Mitochondria Different-Phenotype (%),[2],76%
same,Population Mitotic Cells (%),[2],41%
same,Population Normal (%),[2],81%
same,Population Pyknosed Nuclei (%),[2],12%
same,Population Tubulin-Different-Phenotype (%),[2],90%
same,Total Cell Count,[2],163
same,Population Apoptotic (%),[3],60% and 50% and 62%
same,Population Fragmented Nuclei (%),[3],16% and 20% and 13%
same,Population Healthy Nuclei (%),[3],49% and 42% and 64%
same,Population Hoechst High Intensity Objects (%),[3],7% and 10% and 5%
same,Population Membrane Permeable-Phenotype (%),[3],20% and 15% and 29%
same,Population Mitochondria Different-Phenotype (%),[3],95% and 98% and 57%
same,Population Mitotic Cells (%),[3],40% and 50% and 37%
same,Population Normal (%),[3],92% and 89% and 94%
same,Population Pyknosed Nuclei (%),[3],33% and 37% and 21%
same,Population Tubulin-Different-Phenotype (%),[3],98% and 100% and 99%
same,Total Cell Count,[3],208 and 243 and 221
same,Population Apoptotic (%),[4],73% and 55%
same,Population Fragmented Nuclei (%),[4],12% and 8%
same,Population Healthy Nuclei (%),[4],54% and 68% and 62%
same,Population Membrane Permeable-Phenotype (%),[4],28% and 25% and 24%
same,Population Mitochondria Different-Phenotype (%),[4],100% and 76%
same,Population Mitotic Cells (%),[4],26% and 44%
same,Population Normal (%),[4],90% and 85% and 97%
same,Population Pyknosed Nuclei (%),[4],25% and 19% and 29%
same,Population Tubulin-Different-Phenotype (%),[4],91%
same,Total Cell Count,[4],122 and 87 and 65
same,Population Apoptotic (%),[5],85%
same,Population Fragmented Nuclei (%),[5],17%
same,Population Healthy Nuclei (%),[5],54%
same,Population Hoechst High Intensity Objects (%),[5],11%
same,Population Membrane Permeable-Phenotype (%),[5],33%
same,Population Mitochondria Different-Phenotype (%),[5],92%
same,Population Mitotic Cells (%),[5],14%
same,Population Normal (%),[5],88%
same,Population Pyknosed Nuclei (%),[5],27%
same,Population Tubulin-Different-Phenotype (%),[5],100%
same,Total Cell Count,[5],186
same,Population Apoptotic (%),[6],86%
same,Population Fragmented Nuclei (%),[6],20%
same,Population Healthy Nuclei (%),[6],60%
same,Population Hoechst High Intensity Objects (%),[6],23%
same,Population Membrane Permeable-Phenotype (%),[6],22%
same,Population Mitochondria Different-Phenotype (%),[6],83%
same,Population Mitotic Cells (%),[6],13%
same,Population Normal (%),[6],76%
same,Population Pyknosed Nuclei (%),[6],18%
same,Population Tubulin-Different-Phenotype (%),[6],87%
same,Total Cell Count,[6],160
same,Population Apoptotic (%),[7],78% and 87% and 84%
same,Population Fragmented Nuclei (%),[7],20% and 22% and 15%
same,Population Healthy Nuclei (%),[7],27% and 32% and 52%
same,Population Hoechst High Intensity Objects (%),[7],15% and 11%
same,Population Membrane Permeable-Phenotype (%),[7],40% and 25% and 36%
same,Population Mitochondria Different-Phenotype (%),[7],100% and 93%
same,Population Mitotic Cells (%),[7],21% and 12% and 15%
same,Population Normal (%),[7],84% and 88%
same,Population Pyknosed Nuclei (%),[7],51% and 45% and 32%
same,Population Tubulin-Different-Phenotype (%),[7],100% and 95% and 96%
same,Total Cell Count,[7],235 and 238 and 280
same,Population Apoptotic (%),[8],66% and 83% and 86%
same,Population Fragmented Nuclei (%),[8],9% and 14%
same,Population Healthy Nuclei (%),[8],49% and 64% and 61%
same,Population Hoechst High Intensity Objects (%),[8],12% and 13% and 18%
same,Population Membrane Permeable-Phenotype (%),[8],56% and 31% and 62%
same,Population Mitochondria Different-Phenotype (%),[8],82%
same,Population Mitotic Cells (%),[8],33% and 16% and 13%
same,Population Normal (%),[8],87% and 86% and 81%
same,Population Pyknosed Nuclei (%),[8],40% and 21% and 28%
same,Population Tubulin-Different-Phenotype (%),[8],93%
same,Total Cell Count,[8],78 and 113 and 118
same,Population Apoptotic (%),[9],86% and 85%
same,Population Fragmented Nuclei (%),[9],29% and 24%
same,Population Healthy Nuclei (%),[9],9% and 15%
same,Population Hoechst High Intensity Objects (%),[9],15% and 20%
same,Population Membrane Permeable-Phenotype (%),[9],26% and 55%
same,Population Mitochondria Different-Phenotype (%),[9],100%
same,Population Mitotic Cells (%),[9],13% and 14%
same,Population Normal (%),[9],84% and 79%
same,Population Pyknosed Nuclei (%),[9],61% and 59%
same,Population Tubulin-Different-Phenotype (%),[9],89%
same,Total Cell Count,[9],315 and 232
same,Population Apoptotic (%),[10],76% and 84%
same,Population Fragmented Nuclei (%),[10],11% and 10%
same,Population Healthy Nuclei (%),[10],38% and 52%
same,Population Hoechst High Intensity Objects (%),[10],30% and 27%
same,Population Membrane Permeable-Phenotype (%),[10],87% and 71%
same,Population Mitochondria Different-Phenotype (%),[10],97%
same,Population Mitotic Cells (%),[10],23% and 15%
same,Population Normal (%),[10],70% and 72%
same,Population Pyknosed Nuclei (%),[10],50% and 37%
same,Population Tubulin-Different-Phenotype (%),[10],100% and 95%
same,Total Cell Count,[10],118 and 104
CC(=O)O[C@H]1C(=O)[C@@]2(C)[C@H]([C@H](OC(=O)c3ccccc3)[C@]3(O)C[C@H](OC(=O)[C@H](O)[C@@H](NC(=O)c4ccccc4)c4ccccc4)C(C)=C1C3(C)C)[C@]1(OC(C)=O)CO[C@@H]1C[C@@H]2O [PACLITAXEL],Population Fragmented Nuclei (%),[1],6% and 4%
same,Population Healthy Nuclei (%),[1],86% and 92%
same,Population Hoechst High Intensity Objects (%),[1],3% and 2%
same,Population Membrane Permeable-Phenotype (%),[1],15% and 11%
same,Population Mitochondria Different-Phenotype (%),[1],21% and 22%
same,Population Mitotic Cells (%),[1],33% and 80%
same,Population Normal (%),[1],96% and 97%
same,Population Pyknosed Nuclei (%),[1],7% and 3%
same,Population Tubulin-Different-Phenotype (%),[1],32% and 25%
same,Population Apoptotic (%),[2],6% and 8%
same,Population Fragmented Nuclei (%),[2],7%
same,Population Healthy Nuclei (%),[2],81% and 84%
same,Population Hoechst High Intensity Objects (%),[2],10% and 11%
same,Population Membrane Permeable-Phenotype (%),[2],14% and 7%
same,Population Mitochondria Different-Phenotype (%),[2],24% and 30%
same,Population Mitotic Cells (%),[2],93% and 91%
same,Population Normal (%),[2],90% and 88%
same,Population Pyknosed Nuclei (%),[2],10% and 8%
same,Population Tubulin-Different-Phenotype (%),[2],33%
same,Population Apoptotic (%),[3],30% and 77% and 26%
same,Population Fragmented Nuclei (%),[3],3% and 5% and 4% and 2%
same,Population Healthy Nuclei (%),[3],91% and 89%
same,Population Hoechst High Intensity Objects (%),[3],3% [middle of 4 runs]
same,Population Membrane Permeable-Phenotype (%),[3],11% and 7%
same,Population Mitochondria Different-Phenotype (%),[3],19% and 25%
same,Population Normal (%),[3],96% and 95% and 99% and 98%
same,Population Pyknosed Nuclei (%),[3],5%
same,Population Tubulin-Different-Phenotype (%),[3],41% and 30% and 39%
same,Population Fragmented Nuclei (%),[4],10% and 6%
same,Population Healthy Nuclei (%),[4],81% and 88% and 83% and 87%
same,Population Hoechst High Intensity Objects (%),[4],12% and 9% and 11%
same,Population Membrane Permeable-Phenotype (%),[4],12% and 9% and 8% and 6%
same,Population Mitochondria Different-Phenotype (%),[4],28% and 20% and 33%
same,Population Mitotic Cells (%),[4],77% [middle of 4 runs]
same,Population Normal (%),[4],87% and 90% and 88%
same,Population Pyknosed Nuclei (%),[4],8% and 6% and 2%
same,Population Tubulin-Different-Phenotype (%),[4],28% and 26% and 31%
same,Population Fragmented Nuclei (%),[5],4%
same,Population Healthy Nuclei (%),[5],93% and 90%
same,Population Hoechst High Intensity Objects (%),[5],1% and 3%
same,Population Membrane Permeable-Phenotype (%),[5],10% and 3%
same,Population Mitochondria Different-Phenotype (%),[5],19% and 15%
same,Population Mitotic Cells (%),[5],40% and 83%
same,Population Normal (%),[5],98% and 96%
same,Population Pyknosed Nuclei (%),[5],2% and 5%
same,Population Tubulin-Different-Phenotype (%),[5],35%
same,Population Apoptotic (%),[6],38% and 33%
same,Population Fragmented Nuclei (%),[6],5%
same,Population Healthy Nuclei (%),[6],87% and 91%
same,Population Hoechst High Intensity Objects (%),[6],6% and 7%
same,Population Membrane Permeable-Phenotype (%),[6],12% and 9%
same,Population Mitochondria Different-Phenotype (%),[6],23% and 26%
same,Population Mitotic Cells (%),[6],61% and 66%
same,Population Normal (%),[6],93% and 92%
same,Population Pyknosed Nuclei (%),[6],6% and 4%
same,Population Tubulin-Different-Phenotype (%),[6],37% and 33%
same,Population Apoptotic (%),[7],37% and 21%
same,Population Fragmented Nuclei (%),[7],3% and 2%
same,Population Healthy Nuclei (%),[7],94% and 91% and 93%
same,Population Hoechst High Intensity Objects (%),[7],2% and 1%
same,Population Membrane Permeable-Phenotype (%),[7],6% and 4%
same,Population Mitochondria Different-Phenotype (%),[7],26% and 17% and 29%
same,Population Mitotic Cells (%),[7],62% and 78%
same,Population Normal (%),[7],97% and 98%
same,Population Pyknosed Nuclei (%),[7],2% and 4% and 5%
same,Population Tubulin-Different-Phenotype (%),[7],50% and 38% and 34% and 37%
same,Population Apoptotic (%),[8],50% [middle of 4 runs]
same,Population Fragmented Nuclei (%),[8],10% and 5% and 7%
same,Population Healthy Nuclei (%),[8],81% and 86% and 85%
same,Population Hoechst High Intensity Objects (%),[8],5% and 3% and 4% and 9%
same,Population Mitochondria Different-Phenotype (%),[8],32% [middle of 4 runs]
same,Population Mitotic Cells (%),[8],45% and 66% and 50% and 64%
same,Population Normal (%),[8],94% and 96% and 95% and 90%
same,Population Pyknosed Nuclei (%),[8],8% and 3% and 6%
same,Population Tubulin-Different-Phenotype (%),[8],31% and 26% and 27%
